Screening data as filed in PubChem BioAssay.
NPY1 pot ag = NPY-Y1 receptor potentiators or agonists, primary screen, cell-based | Neuropeptide Y receptor type 1 (Homo sapiens), P25929 | NPY-Y1 expressing cells, potentiator/agonist activation | activation, % at 3.6 µM | 220,000 tested, 0.37% active | AID 1304, 2008; in the data active = activation above about 33%, passing the limit was not always enough;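 also: cells stimulated with NPY at EC10 then isoproterenol at EC100; 0% = low agonist plus stimulus and 100% = saturating agonist plus stimulus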
NPY-Y1 antag = NPY-Y1 receptor antagonists, primary screen, cell-based. Neuropeptide Y receptor type 1 (Homo sapiens), P25929. HEK293-CNG Y1 cells, membrane potential fluorescence; NPY at EC95, then isoproterenol. 200,000 tested, 1% active. inhibition, % at 3.6 µM. AID 1040, 2008;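 active = inhibition above the campaign mean inhibition of all tested compounds plus 3 SD, cut at about 20% in these data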;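 also: 0% = DMSO wells given NPY plus isoproterenol and 100% = isoproterenol alone without NPY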
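System: HEK293 cells with Y1 receptor plus CNG channel / Probe or stimulus: NPY 25 nM then isoproterenol 1 µM plus Ro 20-1724 25 µM / Compound: one concentration, 3.6 µM, in 0.4% DMSO / Schedule: compound incubation 1 h at room temperature, readout 45 min post-stimulation / Measured by: membrane potential fluorescence / Read-out: % inhibition of NPY effect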
NPY2 pot ag = NPY-Y2 potentiators or agonists, primary screen, cell-based; Neuropeptide Y receptor type 2 (Homo sapiens), P49146; cells expressing NPY-Y2, potentiator/agonist read-out; activation, % at 3.6 µM; 220,000 tested, 0.45% active; AID 1359, 2008; in the data active = activation above about 27%;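 also: cells stimulated with NPY near EC25 plus isoproterenol at EC100; 0% = vehicle plus submaximal agonist and 100% = vehicle plus saturating agonist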
Target sequence (P49146 whole entry, looked up): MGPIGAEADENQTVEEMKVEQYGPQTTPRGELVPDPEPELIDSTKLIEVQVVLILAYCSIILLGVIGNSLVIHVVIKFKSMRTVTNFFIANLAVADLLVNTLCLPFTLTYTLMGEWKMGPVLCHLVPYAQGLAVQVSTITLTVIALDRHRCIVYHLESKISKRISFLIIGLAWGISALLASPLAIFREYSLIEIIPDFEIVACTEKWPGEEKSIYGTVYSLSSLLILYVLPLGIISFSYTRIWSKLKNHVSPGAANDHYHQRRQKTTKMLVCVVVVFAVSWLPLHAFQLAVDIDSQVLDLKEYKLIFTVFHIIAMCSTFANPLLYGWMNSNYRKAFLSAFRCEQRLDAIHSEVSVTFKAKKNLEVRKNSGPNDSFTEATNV
NPY Y2 blocker = NPY-Y2 receptor antagonists, primary screen, cell-based | AID 793, 2007 | NPY-Y2 expressing cells, antagonist mode | 140,000 tested, 0.99% active | inhibition, % at 2.7 µM | Neuropeptide Y receptor type 2 (Homo sapiens), P49146;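 also: 0% = vehicle with agonist challenge and 100% = reference antagonist with challenge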
NPY-Y1 ant conf = NPY-Y1 receptor antagonists, retest of hits, confirmation, HEK293-CNG cells, membrane potential fluorescence, triplicate. inhibition, % at 3.6 µM. 1,200 tested, 21% active. AID 1254, 2008. shares compounds with NPY-Y1 antag. cAMP; NPY challenge against isoproterenol-raised cAMP; in the data active = inhibition above about 20%;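 also: 0% = vehicle with agonist plus stimulus and 100% = stimulus alone without agonist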
NPY-Y2 antag ct = NPY-Y2 receptor antagonists, selectivity check, confirmation, counter-screen for NPY-Y1 antagonist project, HEK293-CNG cells, membrane potential fluorescence, triplicate; antagonism; cells given NPY, then isoproterenol; AID 1255, 2008; shares compounds with NPY-Y1 antag; inhibition, % at 3.6 µM; 1,200 tested, 28% active;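 also: 0% = DMSO with agonist challenge and 100% = reference antagonist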
* marks the source's active call; other numbers are inactive results; x = not tested or not shown. Compounds with a hit are over-represented: about 1.9% of the library has one in this group of screens. Rule as the data show it, unless noted: active = inhibition above about 17%; inactive = the rest.

SMILES	NPY1 pot ag	NPY-Y1 antag	NPY2 pot ag	NPY Y2 blocker	NPY-Y1 ant conf	NPY-Y2 antag ct
Cc1ccc(OCC(O)CN2CCN(c3ccccc3)CC2)cc1 (stereo not given)	-15	6	-22	10	x	x
CCOc1ccc(S(=O)(=O)N(C)c2ccc(OCC(=O)NCc3ccc(C(=O)OC)cc3)cc2)cc1	12	5	6	x	x	x
Cc1nn(CC(=O)Nc2cccnc2)c(C)c1[N+](=O)[O-]	12	0	6	x	x	x
O=C(Nc1ccccc1)c1ccccc1C(=O)N1CCCCC1	16	4	-1	x	x	x
COc1ccccc1-c1cc(C(F)(F)F)nc(S(=O)(=O)CCCC(=O)N2CCCCC2C)n1 (stereo not given)	-68	25*	-15	0	14	44*
COC(=O)[C@@]1(Cc2ccc(F)cc2)[C@H]2c3cc(C(=O)N(C)C)n(Cc4ccc(OC(F)(F)F)cc4)c3C[C@H]2CN1C(=O)c1ccccc1	-6	35*	14	16	9	4
CCC(=O)Nc1c2c(nn1-c1ccc(OC)cc1)CS(=O)C2 (stereo not given)	-22	-3	-5	4	x	x
CCN1CCN(CC(=O)N2N=C(c3cccs3)CC2c2ccc(C)cc2)C(=O)C1=O (stereo not given)	5	13	1	x	x	x
COc1ccc(C(=O)C2CCCN(Cc3cnc(N4CCOCC4)s3)C2)c(OC)c1 (stereo not given)	-10	-2	11	x	x	x
CCC(=O)N(CCC(Cc1ccccc1)c1ccc2c(c1)OCO2)Cc1ccccc1F (stereo not given)	-18	47*	-7	16	19	12
CC(C)(C)n1nnnc1C(c1ccccn1)N(Cc1ccccc1)Cc1ccc(Cl)cc1 (stereo not given)	14	9	-5	12	x	x
Cc1ccc(S(=O)(=O)CCNC(=O)Cc2ccccc2)cc1	-24	-1	-6	x	x	x
CC(NS(=O)(=O)c1ccccc1)C(c1cccs1)N1CCOCC1 (stereo not given)	-3	3	2	3	x	x
CC(C)CNC(=O)c1ccc(NC(=O)c2cccs2)cc1	8	4	-2	2	x	x
COc1ccc(/C=C\C(=O)c2c(O)ccc3c(C)cc(=O)oc23)cc1OC	23	5	-14	3	x	x
CNc1ccc(/C=C(\CCC(=O)O)c2nc3ccccc3s2)cc1[N+](=O)[O-]	-79	26*	-24	15	39*	52*
O=C(Cc1ccccc1)Nc1ccccc1N1CCN(c2ccccc2)CC1	10	22*	10	14	8	9
COc1cc(OC)cc(C(=O)N/N=C/c2ccc(OC)c(COc3ccc(F)cc3)c2)c1	-53	61*	-80	12	16	31*
COC(=O)c1c(NC(=O)C2CCCCC2C(=O)O)sc2c1CCCCC2 (stereo not given)	0	89*	-5	x	8	5
O=C(/C=C/c1ccc(Cl)cc1)NCCSc1ccccc1	-39	29*	-19	5	20*	43*
CCC(=O)NS(=O)(=O)c1cccnc1Nc1ccccc1Cl	-28	24*	-17	12	22*	19*
CCOC(=O)C1(CCc2ccccc2)CCN(Cc2c(O)cccc2OC)CC1	-33	33*	-11	x	27*	25*
Cc1ccc(NC(=O)CSc2ncc3ccccn23)cc1C	-10	-2	4	x	x	x
Cc1ccc(NC(=O)c2ccc(NCc3ccco3)c([N+](=O)[O-])c2)cc1Cl	-10	3	-4	-4	x	x
Cc1scc(C(=O)N/N=C/c2ccc(Cl)s2)c1C	13	2	4	3	x	x
SMILES	NPY1 pot ag	NPY-Y1 antag	NPY2 pot ag	NPY Y2 blocker	NPY-Y1 ant conf	NPY-Y2 antag ct
O=C(COC(=O)CCC(=O)c1ccc(Cl)cc1)NCc1ccco1	-24	22*	-23	x	5	4
CCC(C)(C(=O)NC1CCCCC1)N(Cc1cccs1)C(=O)c1ccccn1 (stereo not given)	-5	22*	2	x	5	7
CC/C(=N\Nc1ccc([N+](=O)[O-])cc1)c1ccccc1	21	-5	4	x	x	x
CCn1nnc(-c2ccccc2NC(=O)c2ccc(-n3cnnn3)cc2)n1	12	23*	-6	6	14	6
CN(Cc1cccnc1)C(=O)CNC(=O)c1ccc(Cl)cc1Cl	-9	-2	3	x	x	x
S=C(NCCc1ccccc1)N1CCc2ccccc2C1	-11	4	10	x	x	x
COc1ccc(NC(=O)c2sccc2SCc2cccc(C(F)(F)F)c2)cc1	-26	32*	-27	6	7	8
CCCc1cc(C(=O)OC)c(NC(=O)c2cc(C)on2)s1	-20	20*	8	2	8	5
Cc1cc(C)c2c(CN3CCN(C/C=C/c4ccccc4)CC3)cc(=O)oc2c1	-67	25*	-27	15	16	18*
O=C(Nc1ccc(F)cc1F)c1sccc1SCc1cccc(C(F)(F)F)c1	-32	48*	-22	7	23*	17*
CCCOc1ccc(Cn2c(=O)oc3ccc(C)cc32)cc1OC	-42	32*	-29	4	6	8
O=C(O)c1cc2c(s1)-c1ccccc1CC2	-31	21*	-16	13	10	13
COC(=O)c1ccc(CSc2nc3c(c(=O)n2-c2ccc(F)cc2)SCC3)o1	3	21*	-8	8	7	5
O=C(Nc1ccc(S(=O)(=O)Nc2ccc(F)cc2)cc1)c1ccc(CN2CCOCC2)cc1	-6	4	14	x	x	x
Cc1ccc(S(=O)(=O)Nc2ccc3c4c(cccc24)CC3)c(C)c1	-8	3	-4	6	x	x
CC(=O)c1cnc(Nc2cccc(C)c2)s1	-16	-1	-23	x	x	x
COc1ccc(-n2c(=O)c3ccccc3n(Cc3cccc(C)c3)c2=O)cc1OC	1	0	12	x	x	x
COc1ccccc1NC(=O)CSc1nc(N)cc(N)n1	-3	2	19	0	x	x
COc1cc(OC)c(C(=O)OCC(=O)N(Cc2ccccc2)C(C)(C)C)cc1OC	-5	-2	1	x	x	x
O=C(O)c1ccc(N(c2ccccc2)c2ccccc2)cc1	-40	27*	-37	14	21*	16
COc1ccc(OC)c(NC(=O)c2ccc(-c3cccs3)cc2)c1	-66	22*	-34	x	9	10
COC(=O)c1ccccc1NC(=O)c1cc(OC)cc(OC)c1	-28	21*	-7	4	9	12
CC/C(=N\N=C1\SC(C)C(=O)N1Cc1ccco1)c1ccccc1 (stereo not given)	-25	11	7	5	x	x
c1ccc(-c2csc3ncnc(NCCCN4CCOCC4)c23)cc1	-9	9	-1	1	x	x
Nc1nc(Nc2ccccc2)nc(NCc2ccccc2)c1[N+](=O)[O-]	17	x	23	x	x	x
